# Experimental data published in article PMC8404148 (Endocrine-related cancer, 2021).
# Experiments:
# [1] = tested on: 5097 PDX organoids; experiment: Breast cancer PDX organoid growth, 5097 line; type: cell-based, human; conditions: 10 nM single agent, two weeks, vs vehicle
# [2] = tested on: 4013 PDX organoids; experiment: Breast cancer PDX organoid growth, 4013 line; type: cell-based, human; conditions: SI-12 10 nM, BEZ235 2 nM, two weeks
# In short: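 Organoids derived from the 4013 PDX tumour, which came from a patient with triple-negative infiltrating ductal carcinoma. The tumour was passaged in mice eight times before use.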
# [3] = tested on: MCF-7 cells; conditions: read-out: IC50 for suppressing MCF-7 cell growth, ref Wang et al. 2014; cited from earlier work
smiles,measurement,setting,value
CCN1CCN(Cc2ccc(Nc3ncc(F)c(-c4cc(F)c5nc(C)n(C(C)C)c5c4)n3)nc2)CC1 [Abemaciclib],organoid numbers,[1],reduced organoid numbers
Cn1c(=O)n(-c2ccc(C(C)(C)C#N)cc2)c2c3cc(-c4cnc5ccccc5c4)ccc3ncc21 [BEZ235],"organoid formation, single compound",[2],could repress organoid formation
C[C@]12CC[C@H](O)C[C@H]1CC[C@@H]1[C@@H]2CC[C@]2(C)[C@@H](c3ccc(=O)oc3)CC[C@]12O [bufalin],IC50,[3],3.2 nM
